These results are taken from ChEMBL document CHEMBL4145567, “Natural Stilbenoids Have Anti-Inflammatory Properties in Vivo and Down-Regulate the Production of Inflammatory Mediators NO, IL6, and MCP1 Possibly in a PI3K/Akt-Dependent Manner” (J Nat Prod, 2018).

The subject of assay [1] is J774. Put plainly: Antiinflammatory activity in mouse J774 cells assessed as reduction in LPS-induced MCP1 expression after 24 hrs by ELISA. It is filed as functional, cell-based. To be noted: for IC50: J774, 24 h. An outline of the steps: (§1)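 J774 macrophages were grown 72 h to confluence in DMEM with 10% heat-inactivated FBS. Cells were stimulated with LPS (10 ng/mL) with increasing compound concentrations for 24 h. IL6 or MCP1 in the collected medium was measured by ELISA. Concentration giving 50% inhibition was taken from the concentration series; mean + SEM, n = 4.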

Assay [2] has as its system J774. Put plainly: Antiinflammatory activity in mouse J774 cells assessed as reduction in LPS-induced nitric oxide production after 24 hrs by Griess assay. It is filed as functional, cell-based. To be noted: for IC50: J774, 24 h. An outline of the steps:
(§2)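 Confluent J774 macrophages (72 h growth, DMEM/10% FBS) were treated with LPS 10 ng/mL plus increasing compound concentrations for 24 h. NO production was followed as nitrite accumulated in the medium, measured by Griess test. The half-maximal inhibitory concentration was derived from the concentration series; n = 4.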
(In general: The Griess reaction detects nitrite, a stable product of nitric oxide.)

Assay [3] concerns J774. Put plainly: Antiinflammatory activity in mouse J774 cells assessed as reduction in LPS-induced IL6 expression after 24 hrs by ELISA. The class given is functional, cell-based. The settings on record: for IC50: J774, 24 h. An outline of the steps: as §1
Assay [4] concerns J774. Put plainly: Inhibition of PI3K/Akt in mouse J774 cells assessed as reduction in LPS-induced Akt phosphorylation at Ser473 after 4 hrs by Western blot analysis. It is filed as cell-based. An outline of the steps:
(§3)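 J774 macrophages were exposed to LPS (10 ng/mL) for 4 h with increasing compound concentrations, then lysed on ice in Tris/EDTA/Triton buffer with protease and phosphatase inhibitors. Lysate protein (20 μg) was Western blotted with an antibody against Akt phospho-S473. Chemiluminescence was quantified; mean + SEM, n = 4.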

Assay [5] concerns Mus musculus. Put plainly: Antiinflammatory activity in carrageenan induced C57BL/6 mouse model of inflammation assessed as reduction in MCP1 expression in hind paw at 15 mg/kg, ip pretreated for 1 to 2 hrs followed by carrageenan challenge measured after 6 hrs by ELISA. It is filed as functional, organism-based. An outline of the steps:
(§4)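 Compound was given i.p. in 10% DMSO/PBS (pH 7.4) before intradermal 1.5% w/v λ-carrageenan (50 μL) into one hindpaw under anesthesia; the contralateral paw got saline. At 6 h, paw tissue was collected into 50 mM Tris pH 7.4, 150 mM NaCl with protease/phosphatase inhibitors, minced and centrifuged (10000g, 10 min). Supernatant cytokine was read by ELISA; n = 6–7/group.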
A general note: In an ELISA, binding on a coated surface is turned into a signal by an enzyme label.

Assay [6] has as its system Mus musculus. Put plainly: Antiinflammatory activity in carrageenan induced C57BL/6 mouse model of inflammation assessed as reduction in IL6 expression in hind paw at 15 mg/kg, ip pretreated for 1 to 2 hrs followed by carrageenan challenge measured after 6 hrs by ELISA. The class given is functional, organism-based. An outline of the steps:
as §4

Assay [7] deals with Mus musculus. Put plainly: Antiinflammatory activity in carrageenan induced C57BL/6 mouse model of inflammation assessed as reduction in paw edema at 15 mg/kg, ip pretreated for 1 to 2 hrs followed by carrageenan challenge measured after 3 to 6 hrs by plethysmometer. The class given is functional, organism-based. In a few lines: (§5)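 Mice got compound i.p. in 10% DMSO in PBS (pH 7.4) before carrageenan. Under i.p. medetomidine (0.5 mg/kg) plus ketamine (75 mg/kg), one hindpaw received 50 μL intradermal 1.5% w/v λ-carrageenan in saline, and the contralateral paw got saline. Paw volume was measured by plethysmometer before and 3 and 6 h after. Edema = carrageenan-paw minus saline-paw volume change; n = 6–7/group.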

Assay [8] deals with J774. Put plainly: Inhibition of PI3K/Akt in mouse J774 cells assessed as reduction in LPS-induced Akt phosphorylation at Ser473 at 10 uM after 4 hrs by Western blot analysis. The class given is cell-based. In a few lines: as §3
For orientation: In western blotting, separated proteins are transferred to a membrane and probed.

The test system of assay [9] is J774. Put plainly: Inhibition of PI3K/Akt in mouse J774 cells assessed as reduction in LPS-induced Akt phosphorylation at Ser473 at 30 uM after 4 hrs by Western blot analysis. The class given is cell-based. An outline of the steps:
as §3

The subject of assay [10] is J774. Put plainly: Antiinflammatory activity in mouse J774 cells assessed as reduction in LPS-induced IL6 expression at 30 uM after 24 hrs by ELISA. It is filed as functional, cell-based. An outline of the steps: as §1
For assay [11], the system named is J774. Put plainly: Antiinflammatory activity in mouse J774 cells assessed as reduction in LPS-induced MCP1 expression at 30 uM after 24 hrs by ELISA. It is filed as functional, cell-based. In a few lines: as §1
Assay [12] has as its system J774. Put plainly: Inhibition of PI3K/Akt in mouse J774 cells assessed as reduction in LPS-induced Akt phosphorylation at Ser473 at 100 uM after 4 hrs by Western blot analysis. The class given is cell-based. An outline of the steps:
as §3

The test system of assay [13] is J774. Put plainly: Antiinflammatory activity in mouse J774 cells assessed as reduction in LPS-induced nitric oxide production at 30 uM after 24 hrs by Griess assay. The class given is functional, cell-based. An outline of the steps: as §2
Assay [14] has as its system Mus musculus. Put plainly: Antiinflammatory activity in carrageenan induced C57BL/6 mouse model of inflammation assessed as reduction in IL6 expression in hind paw at 30 mg/kg, ip pretreated for 1 to 2 hrs followed by carrageenan challenge measured after 6 hrs by ELISA. It is filed as functional, organism-based. In a few lines: as §4
Assay [15] relates to Mus musculus. Put plainly: Antiinflammatory activity in carrageenan induced C57BL/6 mouse model of inflammation assessed as reduction in MCP1 expression in hind paw at 30 mg/kg, ip pretreated for 1 to 2 hrs followed by carrageenan challenge measured after 6 hrs by ELISA. It is filed as functional, organism-based. An outline of the steps: as §4
Assay [16] deals with Mus musculus. Put plainly: Antiinflammatory activity in carrageenan induced C57BL/6 mouse model of inflammation assessed as reduction in paw edema at 30 mg/kg, ip pretreated for 1 to 2 hrs followed by carrageenan challenge measured after 3 to 6 hrs by plethysmometer. The class given is functional, organism-based. In a few lines: as §5
Assay [17] deals with Mus musculus. Put plainly: Antiinflammatory activity in carrageenan induced C57BL/6 mouse model of inflammation assessed as reduction in MCP1 expression in hind paw at 2 mg/kg, ip pretreated for 1 to 2 hrs followed by carrageenan challenge measured after 6 hrs by ELISA. It is filed as functional, organism-based. In a few lines: as §4
The subject of assay [18] is Mus musculus. Put plainly: Antiinflammatory activity in carrageenan induced C57BL/6 mouse model of inflammation assessed as reduction in IL6 expression in hind paw at 2 mg/kg, ip pretreated for 1 to 2 hrs followed by carrageenan challenge measured after 6 hrs by ELISA. It is filed as functional, organism-based. An outline of the steps:
as §4

Assay [19] relates to Mus musculus. Put plainly: Antiinflammatory activity in carrageenan induced C57BL/6 mouse model of inflammation assessed as reduction in paw edema at 2 mg/kg, ip pretreated for 1 to 2 hrs followed by carrageenan challenge measured after 3 to 6 hrs by plethysmometer. It is filed as functional, organism-based. An outline of the steps:
as §5

Structures are written as SMILES. The source made the active and inactive calls. The calls are words filed in the database; no cut-off is given here.

What is called IC50 is the concentration at which inhibition is half-maximal.

For the compound `Oc1ccc(/C=C/c2cc(O)cc(O)c2)cc1` [RESVERATROL], the Activity entry in the assay on J774 [1], with J774 [2] and in the assay with J774 [3] was “Dose-dependent effect” throughout. The 50% inhibitory concentration (IC50) in the assay on J774 [1] was 13.6 µM; in the assay on J774 [2] it was 12.2 µM; with J774 [3], 6.8 µM. Further, the inhibition result in the assay with J774 [4] was “Dose-dependent effect”.

`COc1ccc(/C=C/c2cc(O)cc(O)c2)cc1O`: the Activity entry in the assay on J774 [1], in the assay with J774 [2] and in the assay on J774 [3] was “Dose-dependent effect” in each case. Besides, the IC50 in the assay on J774 [1] was found to be 19.4 µM; with J774 [2], 103 µM; in the assay with J774 [3], 99.1 µM. For the same compound, the inhibition entry in the assay on J774 [4] was “Dose-dependent effect”.

For the compound `O=c1cc(N2CCOCC2)oc2c(-c3ccccc3)cccc12` [LY-294002], the outcome in the assay on Mus musculus [5], with Mus musculus [6] and in the assay with Mus musculus [7] was Active. Besides, the concentration for half-maximal inhibition (IC50) was 3.7 µM in the assay on J774 [1], 8.9 µM with J774 [2] and 5.1 µM in the assay with J774 [3]. Moreover, in the assay with J774 [8], the inhibition entry is “Active”.

For `COc1cc(O)cc(/C=C/c2ccccc2)c1` [PINOSYLVIN METHYL ETHER], the Activity entry in the assay on J774 [1], in the assay with J774 [2] and in the assay with J774 [3] was “Dose-dependent effect” in each case. The concentration for half-maximal inhibition (IC50) with J774 [1] was 23.7 µM; in the assay on J774 [2] it was 37 µM; in the assay with J774 [3], 30.2 µM. The inhibition entry in the assay on J774 [4] was “Dose-dependent effect”.

Turning to `CC(C)(C)Oc1cc(O)cc(/C=C/c2ccccc2)c1`, in the assay with J774 [9], the inhibition result is “inactive”.

Turning to `Oc1cc(/C=C/c2ccccc2)cc(OCc2ccccc2)c1`, in the assay on J774 [9], the inhibition result was “inactive”.

On to `COc1ccc(/C=C/c2cc(O)cc(O[C@@H]3O[C@H](CO)[C@@H](O)[C@H](O)[C@H]3O)c2)cc1O`, for which the result in the assay on J774 [10], with J774 [11] and in the assay with J774 [13] was inactive. Also, the inhibition result in the assay on J774 [12] is “inactive”.

For `COc1cc(/C=C/c2ccc(O)cc2)cc(OC)c1` [PTEROSTILBENE], the outcome with Mus musculus [14], in the assay with Mus musculus [15] and with Mus musculus [16] was Active. In addition, the Activity result in the assay on J774 [1], with J774 [2] and in the assay on J774 [3] was “Dose-dependent effect” each time. Besides, the IC50 is 10.5 µM in the assay with J774 [1], 16.7 µM in the assay on J774 [2] and 8.7 µM in the assay with J774 [3]. Also, in the assay with J774 [4], the inhibition result was “Dose-dependent effect”.

Turning to `OC[C@H]1O[C@@H](Oc2cc(O)cc(/C=C/c3ccc(O)c(O)c3)c2)[C@H](O)[C@@H](O)[C@@H]1O`, the result in the assay on J774 [10], in the assay on J774 [11] and with J774 [13] was inactive. Moreover, the inhibition entry in the assay on J774 [12] is “inactive”.

Consider `C[C@@H]1C[C@H]2[C@@H]3CCC4=CC(=O)C=C[C@]4(C)[C@@]3(F)[C@@H](O)C[C@]2(C)[C@@]1(O)C(=O)CO`, for which the outcome in the assay on Mus musculus [17], in the assay on Mus musculus [18] and with Mus musculus [19] was Active.

`CCCOc1cc(O)cc(/C=C/c2ccccc2)c1`: the inhibition entry in the assay with J774 [9] was “inactive”.

For the compound `Oc1cc(O)cc(/C=C/c2ccc(O)c(O)c2)c1` [PICEATANNOL], the outcome in the assay on Mus musculus [14], in the assay with Mus musculus [15] and in the assay with Mus musculus [16] was Active. Besides, the Activity entry in the assay on J774 [1], in the assay on J774 [2] and with J774 [3] was “Dose-dependent effect” each time. The values for the IC50 in the assay with J774 [1], in the assay on J774 [2] and in the assay with J774 [3] were 4 µM, 2.6 µM and 13 µM, respectively. The inhibition result with J774 [4] is “Dose-dependent effect”.

Take `Oc1cc(O)cc(/C=C/c2ccccc2)c1` [PINOSYLVIN]: the outcome with Mus musculus [14], in the assay on Mus musculus [15] and with Mus musculus [16] was Active. Also, the Activity result with J774 [1], in the assay on J774 [2] and in the assay with J774 [3] was “Dose-dependent effect” each time. The half-inhibitory concentration (IC50) with J774 [1] came out at 38.7 µM; in the assay on J774 [2], 16.6 µM; with J774 [3], 32.1 µM. The inhibition entry in the assay on J774 [4] was “Dose-dependent effect”.

Turning to `CCOc1cc(O)cc(/C=C/c2ccccc2)c1`, the inhibition result with J774 [9] is “Active”.

On to `C=CCOc1cc(O)cc(/C=C/c2ccccc2)c1`, for which the inhibition entry in the assay on J774 [9] was “Active”.
